The text below walks through data of ChEMBL document CHEMBL4602675, “The Marine Natural Product Manzamine A Inhibits Cervical Cancer by Targeting the SIX1 Protein” (J Nat Prod, 2020).

The subject of series [1] is Ca-Ski. Put plainly: Induction of apoptosis in human CaSki cells assessed as viable cells at 4 uM after 24 hrs by Annexin V-FITC/PI double staining based flow cytometric analysis (reference value: 84%). It counts as functional. The note with it: read-out: Activity. For orientation: Flow cytometry measures light scatter and fluorescence of single cells or particles in a stream.

Series [2] concerns SiHa. Put plainly: Cell cycle arrest in human SiHa cells assessed as accumulation at G2/M phase at 4 uM after 72 hrs by propidium iodide staining based flow cytometric analysis (reference value: 18%). The class given is functional. The essentials:
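Cells in DMEM with 10% FBS, 2 mM L-glutamine, pen-strep, 37 °C, 5% CO2; seeded and left overnight, then treated at 4 μM with DMSO as control. Harvested by trypsin at 24, 48 or 72 h, fixed in chilled 70% ethanol 30 min on ice, RNase A (1 mg/mL) 30 min at room temperature, PI (20 μg/mL). Flow cytometry, ≥10 000 events, G0/G1, S, G2/M fractions; mean ± SEM.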

The test system of series [3] is HeLa. The series is described as follows: Induction of apoptosis in human HeLa cells assessed as viable cells at 4 uM after 48 hrs by Annexin V-FITC/PI double staining based flow cytometric analysis (reference value: 80.7%). It counts as functional. As to conditions: read-out: Activity.
Series [4] has as its system HeLa. Put plainly: Cell cycle arrest in human HeLa cells assessed as accumulation at Sub G1 phase at 4 uM after 48 hrs by propidium iodide staining based flow cytometric analysis (reference value: 2.1%). It counts as functional. The essentials:
(§1)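 Cells in DMEM/10% FBS at 37 °C, 5% CO2 were given 4 μM for 24, 48 or 72 h, with DMSO as control. After trypsinization they were fixed in chilled 70% ethanol on ice for 30 min, treated with RNase A (1 mg/mL) for 30 min at room temperature, and stained with PI (20 μg/mL). At least 10 000 events were read by flow cytometry to give sub-G1, G0/G1, S and G2/M fractions; mean ± SEM.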

For series [5], the system named is C-33-A. The series is described as follows: Cell cycle arrest in human C33A cells assessed as accumulation at G0/G1 phase at 4 uM after 48 hrs by propidium iodide staining based flow cytometric analysis (reference value: 54.6%). The class given is functional. A digest of the protocol: as §1
Series [6] deals with Casein kinase II subunit alpha (Homo sapiens) (UniProt P68400). The series is described as follows: Potency index, ratio for inhibition activity of apigenin to test compound for inhibition of CK2alpha in human CaSki cells after 48 hrs by Western blot analysis. The class given is cell-based. The note with it: Ca-Ski. A digest of the protocol: (§2)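 Cells plated at 1 × 10^6 per 100 mm dish and treated next day for 48 h with test compound (2 or 4 μM) or apigenin (10, 20 or 40 μM). RIPA lysates with protease inhibitors; equal protein loaded for SDS-PAGE, then PVDF transfer. Blocked in 5% milk/TBST (3% BSA for CK2α); anti-SIX1 or anti-CK2α 1:500, HRP secondary 1:2000; chemiluminescent detection.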
Casein kinase II subunit alpha (Homo sapiens), sequence (P68400 whole entry, looked up): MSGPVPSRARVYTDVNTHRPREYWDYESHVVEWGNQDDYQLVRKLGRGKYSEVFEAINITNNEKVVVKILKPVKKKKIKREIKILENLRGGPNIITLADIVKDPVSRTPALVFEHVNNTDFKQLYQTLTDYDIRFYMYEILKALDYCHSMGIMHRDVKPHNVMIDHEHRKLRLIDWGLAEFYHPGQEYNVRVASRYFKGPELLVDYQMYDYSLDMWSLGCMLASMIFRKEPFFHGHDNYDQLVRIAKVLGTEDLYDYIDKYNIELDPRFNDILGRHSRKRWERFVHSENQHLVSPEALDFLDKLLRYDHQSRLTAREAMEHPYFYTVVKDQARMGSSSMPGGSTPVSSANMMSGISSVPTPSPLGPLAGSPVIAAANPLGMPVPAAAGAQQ
On the technique in general: Immunoblotting shows a protein as a band on a membrane.

Series [7] relates to C-33-A. Put plainly: Cell cycle arrest in human C33A cells assessed as accumulation at G2/M phase at 4 uM after 72 hrs by propidium iodide staining based flow cytometric analysis (reference value: 25.2%). It counts as functional. The essentials:
as §1

Series [8] has as its system Ca-Ski. The series is described as follows: Induction of apoptosis in human CaSki cells assessed as early apoptotic cells at 4 uM after 48 hrs by Annexin V-FITC/PI double staining based flow cytometric analysis (reference value: 4.4%). The class given is functional.
Series [9] relates to SiHa. The series is described as follows: Induction of apoptosis in human SiHa cells assessed as apoptotic cells at 4 uM after 48 hrs by Annexin V-FITC/PI double staining based flow cytometric analysis (reference value: 6.4%). The class given is functional.
Series [10] concerns C-33-A. The series is described as follows: Induction of apoptosis in human C33A cells assessed as early apoptotic cells at 4 uM after 24 hrs by Annexin V-FITC/PI double staining based flow cytometric analysis (reference value: 4.3%). It counts as functional.
The subject of series [11] is Ca-Ski. Put plainly: Antiproliferative activity against human CaSki cells assessed as reduction in cell viability after 72 hrs by CellTiter-Glo assay. The class given is functional, cell-based. The essentials:
(§3)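 ATP-based luminescent viability readout. Cells were grown in DMEM with 10% FBS, 2 mM L-glutamine and penicillin-streptomycin at 37 °C, 5% CO2. 2 × 10^4 cells/well were seeded, then exposed the next day to 0–40 μM for 24, 48 or 72 h. % viability = 100 × treated/control. IC50 was fitted from a sigmoid dose-response curve. Run at least three times in quadruplicate; mean ± SEM.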
On the technique in general: Cellular ATP, detected with luciferase, serves as a proxy for viable cell number.

Series [12] deals with Casein kinase II subunit alpha (Homo sapiens) (UniProt P68400). The series is described as follows: Potency index, ratio for inhibition activity of apigenin to test compound for inhibition of CK2alpha in human C33A cells after 48 hrs by Western blot analysis. It counts as cell-based. The note with it: C-33-A. A digest of the protocol: as §2
In series [13] the test system is Ca-Ski. The series is described as follows: Cell cycle arrest in human CaSki cells assessed as accumulation at G2/M phase at 4 uM after 48 hrs by propidium iodide staining based flow cytometric analysis (reference value: 29.5%). The class given is functional. The essentials: as §1
Series [14] has as its system C-33-A. Put plainly: Induction of apoptosis in human C33A cells assessed as viable cells at 4 uM after 48 hrs by Annexin V-FITC/PI double staining based flow cytometric analysis (reference value: 82.8%). The class given is functional. As to conditions: read-out: Activity.
The subject of series [15] is Keratinocyte. Put plainly: Cytotoxicity against human Keratinocytes assessed as reduction in cell viability 2 to 4 uM incubated up to 72 hrs by CellTiter-Glo assay. The class given is cell-based.
In series [16] the target is T1, Homeobox protein SIX1 (Homo sapiens) (UniProt Q15475).
T1 sequence (whole entry): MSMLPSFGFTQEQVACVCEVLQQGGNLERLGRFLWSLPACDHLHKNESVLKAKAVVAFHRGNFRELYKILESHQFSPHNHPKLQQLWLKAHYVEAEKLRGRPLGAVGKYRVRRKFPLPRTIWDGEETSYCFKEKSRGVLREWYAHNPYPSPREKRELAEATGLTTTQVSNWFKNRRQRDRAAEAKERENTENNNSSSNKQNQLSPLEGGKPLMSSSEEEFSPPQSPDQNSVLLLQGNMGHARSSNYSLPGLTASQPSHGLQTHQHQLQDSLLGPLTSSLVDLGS
Put plainly: Potency index, ratio for inhibition activity of apigenin to test compound for inhibition of SIX1 in human SiHa cells after 48 hrs by Western blot analysis. The class given is cell-based. A digest of the protocol: as §2

The subject of series [17] is C-33-A. The series is described as follows: Inhibition of colony formation in human C33A cells at 2 to 4 uM afer 1 week by crystal violet staining based assay. It counts as functional, cell-based. A digest of the protocol: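 Cells were grown in DMEM with 10% FBS, seeded at 1 × 10^3 cells/ml in six-well plates, incubated overnight, then exposed to 2 or 4 μM at 37 °C under 5% CO2 for one week. Colonies were fixed with 4% paraformaldehyde, stained with 0.5% crystal violet and photographed.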

The test system of series [18] is SiHa. The series is described as follows: Antiproliferative activity against human SiHa cells assessed as reduction in cell viability after 72 hrs by CellTiter-Glo assay. The class given is functional, cell-based. The essentials: as §3
The test system of series [19] is HeLa. The series is described as follows: Cell cycle arrest in human HeLa cells assessed as accumulation at Sub G1 phase at 4 uM after 24 hrs by propidium iodide staining based flow cytometric analysis (reference value: 2.2%). The class given is functional. A digest of the protocol:
as §1

Series [20] concerns C-33-A. Put plainly: Induction of apoptosis in human C33A cells assessed as early apoptotic cells at 4 uM after 48 hrs by Annexin V-FITC/PI double staining based flow cytometric analysis (reference value: 12.9%). It counts as functional.
The target of series [21] is Casein kinase II subunit alpha (Homo sapiens) (UniProt P68400). Put plainly: Potency index, ratio for inhibition activity of apigenin to test compound for inhibition of CK2alpha in human SiHa cells after 48 hrs by Western blot analysis. The class given is cell-based. A digest of the protocol:
as §2

Series [22] has as its system Ca-Ski. Put plainly: Cell cycle arrest in human CaSki cells assessed as increase in accumulation at G0/G1 phase at 4 uM incubated for 24 hrs by propidium iodide staining based flow cytometric analysis. It counts as functional. The essentials:
as §1

The subject of series [23] is HeLa. Put plainly: Induction of apoptosis in human HeLa cells assessed as viable cells at 4 uM after 24 hrs by Annexin V-FITC/PI double staining based flow cytometric analysis (reference value: 85.2%). As to conditions: read-out: Activity. The class given is functional.

The structures appear in SMILES notation. Calls of active or inactive are those of the source. The rule behind the calls is not given here.

A word on the IC50: it is the point on the concentration scale where inhibition reaches its midpoint. As for `O[C@]12C=C(c3nccc4c3[nH]c3ccccc34)[C@@H]3CCN(CCCC/C=C\CC1)C[C@@]31C[C@@H]3/C=C\CCCCN3[C@H]12` [MANZAMINE A], the viability at 4 µM in series [1] worked out at 81.4%; in [3], 24.1%; in series [14], 63.6%; in series [23], 81.7%. Moreover, the Activity stood at 12.7% in [2]; 5.1% in [4]; 44.2% in series [5]; 19.3% in series [7]; 13.4% in [8]; 33.6% in series [9]. Moreover, the Activity in series [10] was 17.4%; in series [13], 10.1%; in series [15], “Non-Toxic”; in series [19] it was 2.1%; in series [20] it was 9.7%. Moreover, the Ratio in series [6], in [12], in series [16] and in series [21] was 10 each time. In addition, the IC50 in [11] came out at 9.4 µM; in [18], 4.1 µM. Also, the inhibition result in series [17] is “Active”. The “fold change (FC)” value in series [22] amounted to 1.4.
